Experimental data from ChEMBL document CHEMBL2311473, “Characterization of antimicrobial, cytotoxic, and antiendotoxin properties of short peptides with different hydrophobic amino acids at "a" and "d" positions of a heptad repeat sequence” (J Med Chem, 2013).
Values after ≈ are worked out from the molar mass of the structure shown. Active and inactive are the calls of the source. No cut-off for these calls is given here.

Assays:
[1] = system: NIH3T3; experiment: Cytotoxicity against mouse 3T3 cells assessed as cell viability up to 25 uM by MTT assay; format: cell-based
In short: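 Murine 3T3 fibroblasts, grown in DMEM/IMDM with 10% FCS at 37 °C, 5% CO2, seeded at 10000 cells/well. Viability after peptide exposure measured by MTT (mitochondrial dehydrogenase) across a dose range.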

[2] = system: Staphylococcus epidermidis; experiment: Antibacterial activity against Staphylococcus epidermidis NRRL B-4268 after 18 hrs by broth dilution method; format: functional; settings: NRRL B-4268, 18 h
In short: (§1)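 Bacteria grown aerobically at 37 °C in Mueller-Hinton broth to mid-log phase (OD600), diluted to ~10^6 cfu/mL, then mixed 1:1 with 2-fold serial peptide dilutions in water. Incubation ~18 h at 37 °C before MIC read-out (μM).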

[3] = system: Klebsiella pneumoniae; experiment: Antibacterial activity against Klebsiella pneumoniae ATCC 27736 after 18 hrs by broth dilution method; format: functional; settings: ATCC 27736, 18 h; in short: as §1
[4] = system: RAW264.7; experiment: Antiinflammatory activity in mouse RAW264.7 cells assessed as inhibition of LPS-induced TNFalpha secretion at 1.5 to 4.5 uM after 12 hrs by ELISA; format: functional, cell-based
In short: (§2)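 RAW 264.7 cells treated with LPS alone or LPS plus peptide. TNF-α and IL-6 measured by ELISA in culture supernatant and expressed as percentage inhibition of LPS-induced secretion. Mean of three independent experiments, SD shown.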

[5] = system: Trichophyton mentagrophytes; experiment: Antifungal activity against Trichophyton mentagrophytes after 96 hrs by NCCLS microbroth dilution method; format: functional
In short: (§3)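 Microbroth dilution in MOPS-buffered RPMI 1640 following NCCLS guidelines. Inoculum 1−5 × 10^3 cells/mL, peptide range 50−0.36 (mass/mL). Plates held in a moist chamber at 35 °C and A492 read after 48 h (Candida spp.), 72 h (A. fumigatus, S. schenckii, C. neoformans) or 96 h (T. mentagrophytes). MIC taken as 90% growth inhibition versus growth control.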

[6] = Binding affinity to PC/Chol lipid vesicles assessed as decrease in acrylamide-induced tryptophan fluorescence quenching at 1 uM; format: physicochemical
In short: (§4)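 Acrylamide quencher added in aliquots from 3.0 M stock to peptide with PC/Chol (8:1) or PE/PG (7:3) SUVs, peptide/lipid 1:100. Trp excited at 295 nm. Values corrected for dilution and vesicle-blank scatter, then fitted to Stern–Volmer F0/F = 1 + KSV[Q].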

[7] = system: Lipopolysaccharide (LPS); experiment: Binding affinity to LPS assessed as inhibition of LPS-induced LAL enzyme activation at 9 uM after 30 mins by spectrophotometric analysis
In short: (§5)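 Chromogenic limulus amoebocyte lysate endotoxin kit. Peptide binding to LPS estimated from inhibition of LPS-induced LAL enzyme activation, i.e. reduced substrate colour, and reported as percentage LPS binding.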

[8] = system: Staphylococcus aureus; experiment: Antibacterial activity against methicillin-resistant Staphylococcus aureus after 18 hrs by broth dilution method; format: functional; in short: as §1
[9] = system: Aspergillus fumigatus; experiment: Antifungal activity against Aspergillus fumigatus after 72 hrs by NCCLS microbroth dilution method; format: functional; in short: as §3
[10] = Drug uptake in human RBC assessed as membrane localization at 9 uM after 10 to 30 mins by confocal microscopic analysis; format: ADME; settings: erythrocyte
In short: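 Fresh hRBCs (3% in PBS) incubated with NBD-labeled peptide (~9.0 μM) for 10–30 min at 37 °C. Washed, fixed in 2% paraformaldehyde 10 min, and imaged by confocal microscopy at constant photomultiplier setting.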

[11] = system: Staphylococcus aureus; experiment: Antibacterial activity against Staphylococcus aureus ATCC 9144 after 18 hrs by broth dilution method; format: functional; settings: ATCC 9144, 18 h; in short: as §1
[12] = system: Escherichia coli; experiment: Bactericidal activity against Escherichia coli ATCC 10536 assessed as induction of membrane damage at 5 uM after 30 mins by propidium iodide staining-based flow cytometric analysis; format: functional, organism-based
In short: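 Mid-log E. coli incubated with peptide (~5.0 μM) 30 min at 37 °C with shaking. Cells washed twice in PBS, stained with propidium iodide 30 min at 4 °C, washed and resuspended. 10000 events per sample by flow cytometry, compared with peptide-free control.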

[13] = system: Escherichia coli; experiment: Antibacterial activity against Escherichia coli ATCC 10536 after 18 hrs by broth dilution method; format: functional; settings: ATCC 10536, 18 h; in short: as §1
[14] = Binding affinity to PC/Chol lipid vesicles assessed as induction of large blue shift at 1 uM by fluorescence assay; format: physicochemical
[15] = system: Escherichia coli; experiment: Drug uptake in Escherichia coli ATCC 10536 assessed as membrane localization at 3 uM after 30 mins by confocal microscopic analysis; format: ADME, organism-based; settings: in vivo, 0.5 h
In short: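 E. coli (~10^6 CFU/mL) in LB incubated with fluorescent-labeled peptide (~3.0 μM) for half an hour. Cells centrifuged, washed and imaged by confocal microscopy (DIC and fluorescence).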

[16] = system: Sporothrix schenckii; experiment: Antifungal activity against Sporothrix schenckii after 72 hrs by NCCLS microbroth dilution method; format: functional; in short: as §3
[17] = system: RAW264.7; experiment: Antiinflammatory activity in mouse RAW264.7 cells assessed as inhibition of LPS-induced NO production at 6 uM by Griess method; format: functional; design: scale not given: the % may be the effect or the level left
In short: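 RAW 264.7 cells plated at 5 × 10^5/well and exposed to LPS (E. coli 0111:B4, 1 μg/mL) together with peptide at varying doses. Cells with and without LPS served as maximum and basal NO controls. Nitrite in the supernatant measured by Griess reagent at 548 nm against a sodium nitrite standard curve, and percent inhibition of NO calculated.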

[18] = system: Lipopolysaccharide (LPS); experiment: Binding affinity to LPS assessed as inhibition of LPS-induced LAL enzyme activation at 18 uM after 30 mins by spectrophotometric analysis; in short: as §5
[19] = Cytotoxicity against human RBC assessed as hemolysis at 60 uM; format: cell-based, Erythrocyte; settings: red blood cells (RBC), read-out: Activity
In short: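 hRBCs in PBS exposed to peptide. Hemoglobin release read as supernatant absorbance at 540 nm. Hemolysis % = (Asample − Ablank)/(Atriton − Ablank) × 100, with PBS blank and 0.2% Triton X-100 (final) as 100% reference.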

[20] = system: Candida albicans; experiment: Antifungal activity against Candida albicans after 48 hrs by NCCLS microbroth dilution method; format: functional; in short: as §3
[21] = system: Cryptococcus neoformans; experiment: Antifungal activity against Cryptococcus neoformans after 72 hrs by NCCLS microbroth dilution method; format: functional; in short: as §3
[22] = system: Bacillus subtilis; experiment: Antibacterial activity against Bacillus subtilis ATCC 6633 after 18 hrs by broth dilution method; format: functional; settings: ATCC 6633, 18 h; in short: as §1
[23] = Binding affinity to PE/PG lipid vesicles assessed as induction of large blue shift at 1 uM by fluorescence assay; format: physicochemical
[24] = system: Lipopolysaccharide (LPS); experiment: Binding affinity to LPS assessed as inhibition of LPS-induced LAL enzyme activation at 4.5 uM after 30 mins by spectrophotometric analysis; in short: as §5
[25] = system: Lipopolysaccharide (LPS); experiment: Binding affinity to LPS assessed as increase in helical structure at 36 uM by circular dichroism analysis
In short: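 CD spectra of peptides (36 μM) recorded alone and with LPS at 3.8 and 6.25 μM.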

[26] = system: RAW264.7; experiment: Antiinflammatory activity in mouse RAW264.7 cells assessed as inhibition of LPS-induced IL6 secretion at 1.5 to 4.5 uM after 12 hrs by ELISA; format: functional, cell-based; in short: as §2
[27] = system: Pseudomonas aeruginosa; experiment: Antibacterial activity against Pseudomonas aeruginosa ATCC BAA-427 after 18 hrs by broth dilution method; format: functional; settings: ATCC BAA-427, 18 h; in short: as §1
[28] = system: RAW264.7; experiment: Antiinflammatory activity in mouse RAW264.7 cells assessed as downregulation of LPS-induced iNOS2 expression at 4.5 uM after 24 hrs by Western blotting analysis; format: functional, cell-based
In short: (§6)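 RAW 264.7 cells (~2 × 10^5) stimulated with LPS 1 μg/mL plus peptide 4.5 μM for 24 h. Cells washed in ice-cold PBS and lysed in Laemmli buffer. SDS-PAGE (8% gel iNOS-2, 12% TNF-α), nitrocellulose transfer, alkaline phosphatase secondary with NBT/BCIP. Band densities normalized to β-actin. LPS-only and untreated cells served as controls.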

[29] = Induction of dissipation of diffusion potential in PE/PG lipid vesicles by fluorescence assay; format: physicochemical
In short: (§7)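 SUVs of PC/Chol (8:1 w/w) or PE/PG (7:3 w/w) treated with peptide. Dissipation of diffusion potential taken as percentage fluorescence recovery ~5 min after peptide addition, with valinomycin used for reference levels. Plotted against peptide/lipid molar ratio.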

[30] = Cytotoxicity against human RBC assessed as induction of membrane damage at 25 uM after 5 mins by annexin V-FITC staining-based FACS flow cytometric analysis; format: cell-based; settings: erythrocyte
In short: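 hRBCs (~3.0 × 10^7 cells/mL) treated with peptide (~25.0 μM) for 5 min at room temperature. Stained with FITC-annexin V and analysed by flow cytometry, 10000 events, compared with untreated control.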

[31] = Binding affinity to PE/PG lipid vesicles assessed as decrease in decrease in acrylamide-induced tryptophan fluorescence quenching at 1 uM; format: physicochemical; in short: as §4
[32] = Induction of dissipation of diffusion potential in PC/Chol lipid vesicles by fluorescence assay; format: physicochemical; in short: as §7
[33] = system: Candida parapsilosis; experiment: Antifungal activity against Candida parapsilosis ATCC 22019 after 48 hrs by NCCLS microbroth dilution method; format: functional; settings: Lodderomyces parapsilosis, ATCC 22019, 48 h; in short: as §3
[34] = Cytotoxicity against human RBC assessed as induction of membrane depolarization at up to 16 uM by DiSC3(5) staining-based fluorescence assay; format: cell-based; settings: erythrocyte
In short: (§8)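 Membrane potential dye diS-C3-5 preincubated 1 h with hRBC or S. aureus suspensions; I0 is steady-state fluorescence after this incubation. Peptide then added at varying concentrations. Depolarization expressed as percentage fluorescence recovery (Ft) versus peptide concentration.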

[35] = system: Lipopolysaccharide (LPS); experiment: Binding affinity to FITC-tagged LPS assessed as induction of disintegration up to 40 uM by […]; settings: in the assay text read “fluorescence dequenching” for “circular dichroism”
In short: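 FITC-LPS (0.5 μg/mL) titrated with increasing peptide concentrations. Disaggregation read as dequenching, i.e. rise in FITC fluorescence, monitored after each addition until emission reached equilibrium.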

[36] = system: Staphylococcus aureus; experiment: Bactericidal activity against Staphylococcus aureus ATCC 9144 assessed as induction of membrane depolarization at up to 7 uM by DiSC3(5) staining-based fluorescence assay; format: functional, organism-based; in short: as §8
[37] = system: RAW264.7; experiment: Antiinflammatory activity in mouse RAW264.7 cells assessed as downregulation of LPS-induced TNFalpha expression at 4.5 uM after 24 hrs by Western blotting analysis; format: functional, cell-based; in short: as §6

Which results are given for `C[C@H](N)C(=O)O` [ALANINE]?
Activity [1]: Toxic; MIC [2]: 8 µM (≈ 0.713 µg/mL); MIC [3]: 25 µM (≈ 2.23 µg/mL); inhibition [4]: Active; MIC [5]: > 25 µM; Activity [6]: Not Active; inhibition [7]: 7%; MIC [8]: > 25 µM; MIC [9]: > 25 µM; Drug uptake [10]: Not Active; MIC [11]: 6.25 µM (≈ 0.557 µg/mL); Activity [12]: Active; MIC [13]: 4.5 µM (≈ 0.401 µg/mL); Activity [14]: Not Active; Drug uptake [15]: Active; MIC [16]: 25 µM (≈ 2.23 µg/mL); Activity [17]: 13%; inhibition [18]: 10%; hemolysis at 60 µM [19]: 1%; MIC [20]: > 25 µM; MIC [21]: > 25 µM; MIC [22]: 20 µM (≈ 1.78 µg/mL); Activity [23]: Active; inhibition [24]: 3%; Activity [25]: Active; inhibition [26]: Active; MIC [27]: 6.25 µM (≈ 0.557 µg/mL); Activity [28]: Active; Activity [29]: Active; Activity [30]: Non-toxic; Activity [31]: Active; Activity [32]: Active; MIC [33]: 25 µM (≈ 2.23 µg/mL); Activity [34]: Non-toxic; Activity [35]: Active; Activity [36]: Active; Activity [37]: Active
